# TLR4 MyD88 comp – TLR4-MyD88 interaction inhibition in cells. AID 861. actives 0.18% (n = 200,000). HeLa CL3-4 TLR4/MyD88 BLA complementation, FRET ratio. inhibition, % at 8.4 µM; in the data active = inhibition above about 25%;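 also: 0% = vehicle and 100% = reference inhibitor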
# MC4R barr agon – agonists of human melanocortin 4 receptor (MC4R) beta-arrestin; P32245; U2OS MC4R beta-arrestin complementation, luminescence; percent of melanotan II response, DMSO zero; activation, % at 8.9 µM; actives 0.98% (n = 360,000); AID 540308;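 active = activation above a per-plate cutoff, the mean activation of sample wells on that plate plus 3 SD, cut at about 8% in these data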
# MIN6 prolif – inducers of beta-cell replication in MIN6 cells | MIN6 cells proliferation, ATPlite luminescence, 48 h; cells starved in 0.2% serum; 100% = growth in 10% serum | proliferation, % at 10 µM | actives 0.29% (n = 330,000) | AID 2380;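 active = compounds whose signal lies at least 3.5 SD above the mean of all wells on their plate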;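 also: 0% = DMSO-treated cells in low-serum medium and 100% = 10% serum control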
# NOD2-RIPK2 inh – NOD2-RIPK2 protein interaction inhibition. O43353. actives 0.38% (n = 360,000). CHO BLA complementation NOD2-RIPK2, CCF4 ratio. inhibition, % at 4.98 µM; in the data active = inhibition above about 21%;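 also: 0% = vehicle only and 100% = reference blocker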
# Target sequence (O43353 whole entry, looked up): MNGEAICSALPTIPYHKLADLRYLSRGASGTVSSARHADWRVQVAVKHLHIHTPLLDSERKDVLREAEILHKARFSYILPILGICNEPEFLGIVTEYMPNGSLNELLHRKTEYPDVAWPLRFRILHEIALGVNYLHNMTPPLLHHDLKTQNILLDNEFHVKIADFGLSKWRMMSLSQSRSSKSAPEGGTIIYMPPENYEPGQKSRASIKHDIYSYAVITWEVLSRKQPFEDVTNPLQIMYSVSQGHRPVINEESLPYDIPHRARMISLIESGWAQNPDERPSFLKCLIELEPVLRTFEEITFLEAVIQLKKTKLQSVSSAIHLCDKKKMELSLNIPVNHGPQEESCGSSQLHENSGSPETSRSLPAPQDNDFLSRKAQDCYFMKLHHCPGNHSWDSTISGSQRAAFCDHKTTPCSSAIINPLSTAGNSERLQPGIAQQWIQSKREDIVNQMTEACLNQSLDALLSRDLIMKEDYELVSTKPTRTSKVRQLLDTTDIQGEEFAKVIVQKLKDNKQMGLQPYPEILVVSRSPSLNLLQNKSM
# MC4R antag cAMP – antagonists of human melanocortin 4 receptor (MC4R); P32245; MC4R-expressing cells, MTII-stimulated cAMP, LANCE TR-FRET; inhibition, % at 6.5 µM; actives 0.48% (n = 360,000); AID 540295;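 active = inhibition above its plate's cutoff, the mean of tested wells on that plate plus 3 SD, cut at about 29% in these data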;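 also: 0% = Melanotan II alone and 100% = Melanotan II plus saturating MCL0020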
#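 System – human MC4R-expressing U2OS cells · Also added – Melanotan II · Dosing – one concentration, 6.5 µM nominal · Timing – 30-min compound, 1-h challenge, 1-h detection, room temperature · Measured by – Eu-cAMP/anti-cAMP TR-FRET, emission 671 nm · Replicates – singlicate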
# TLR9-MyD88 inh – TLR9-MyD88 interaction inhibition | Q9NR96+Q99836 | CHO BLA complementation TLR9-MyD88, CCF4 FRET ratio | inhibition, % at 4.98 µM | actives 0.21% (n = 340,000);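 active = inhibition above the mean over all tested compounds plus 3 SD, cut at about 21% in these data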;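 also: 0% = DMSO only wells and 100% = clavulanate BLA inhibitor control wells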
# NOD2-RIPK2 conf – NOD2-RIPK2 interaction inhibition confirmed; actives 70% (n = 1,200); AID 624370; inhibition, % at 4.98 µM; CHO cells, NOD2-RIPK2 BLA complementation, CCF4 FRET; shares compounds with NOD2-RIPK2 inh;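 active = mean inhibition across replicates above a set limit taken from the earlier primary screen, cut at about 21% in these data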;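 also: 0% = DMSO-only wells and the high end = clavulanate BLA-blocked wells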
# BLA counter – hits BLA reporter in NOD2-RIPK2 inhibitor counterscreen; inhibition, % at 4.98 µM; CHO BLA reporter, CCF4 FRET ratio; actives 57% (n = 1,200); AID 624371; shares compounds with NOD2-RIPK2 inh;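 active = mean inhibition above the low-control mean inhibition plus three low-control SD, cut at about 11% in these data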;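 also: 0% = DMSO only wells and 100% = clavulanate high control wells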
# * marks the source's active call; other numbers are inactive results; nt = no result shown. Hits are enriched below; roughly 2.1% of the tested compounds scored in any of these assays.
SMILES,TLR4 MyD88 comp,MC4R barr agon,MIN6 prolif,NOD2-RIPK2 inh,MC4R antag cAMP,TLR9-MyD88 inh,NOD2-RIPK2 conf,BLA counter
Cc1ccc(C(=O)/C=C/c2cn(CC(O)CN3CCOCC3)c3ccccc23)cc1 (configuration not stated),5,-1,nt,23*,4,19,36*,35*
CN(CC(=O)Nc1ccc(F)c(F)c1F)C(=O)C1CCC1,nt,-4,-2,0,8,-6,nt,nt
N#C/C(C(=O)Nc1ccc(Cl)cc1)=C(/S)Nc1ccccc1,nt,-3,-7,26*,11,7,24*,2
Cc1onc(-c2ccccc2)c1C(=O)Nc1nnc(COc2ccc(Cl)cc2)s1,-6,2,-4,36*,9,-1,3,2
CCn1cc(C(=O)O)c(=O)c2cnc(N3CCN(C(=O)Nc4ccccc4)CC3)nc21,0,nt,nt,nt,nt,nt,nt,nt
Cc1ccc(S(=O)(=O)NCCN2CCOCC2)c(C)c1C,-8,1,-2,72*,9,-3,-6,-7
Cc1c(NC(=S)N/C(=N/S(=O)(=O)c2ccc(Cl)cc2)c2ccccc2)c(=O)n(-c2ccccc2)n1C,nt,-3,1,-7,7,-4,nt,nt
COC(=O)c1c(NC(=O)/C=C/C(=O)O)sc(C)c1-c1ccc(C)cc1,-3,-2,-5,-13,6,3,nt,nt
CCOC(=O)c1c(SCCN2CCCC2)n(-c2ccccc2)c(=S)n(-c2ccccc2)c1=O,nt,-1,nt,89*,22,8,86*,5
COCCN(C(=O)COC(=O)CCC1CCCCC1)c1c(N)n(Cc2ccccc2)c(=O)[nH]c1=O,nt,2,nt,28*,-2,4,2,-2
O=C1CCc2cc(NS(=O)(=O)c3ccccc3)cc3c2N1CC3,nt,0,3,5,4,-1,nt,nt
COc1ccc(Cl)cc1S(=O)(=O)NC(C)C(=O)NCCN1CCOCC1 (configuration not stated),nt,0,nt,0,2,4,nt,nt
CSCCC(c1nc2ccccc2[nH]1)n1c(=O)c(-c2cc3ccccc3[nH]2)nc2ccccc21 (configuration not stated),nt,nt,nt,40*,nt,nt,35*,59*
CSc1ccccc1NC(=O)Nc1cccc(Cl)c1C,-18,3,-1,-5,-7,3,nt,nt
COc1ccc(/C=C/C(=O)NNC(=O)C(C)Oc2ccccc2F)cc1OC (configuration not stated),nt,-1,5,-5,9,-1,nt,nt
Cc1ccc(Cc2nc3ccccc3n2C(CCc2ccccc2)c2nc3ccccc3[nH]2)cc1 (configuration not stated),nt,nt,nt,-5,nt,nt,nt,nt
COc1ccc(CC(=O)Nc2ccc(-c3cn4ccc(C)cc4n3)cc2)cc1,7,5,-2,23*,12,8,10,-6
CC(C)(C=O)C1=CC(=O)c2ccccc2C1=O,-9,-5,nt,23*,10,14,86*,4
CC(=O)Nc1cccc(S(C)(=O)=O)c1,11,-1,0,21*,6,-10,-2,-4
COc1ccccc1OCCC(=O)OCC(=O)Nc1cc(S(=O)(=O)N2CCOCC2)ccc1Cl,-1,0,-1,-12,19,-3,nt,nt
CCOC(=O)C1=C(c2ccccc2)N=c2s/c(=C\c3ccc(O)cc3)c(=O)n2C1c1cccs1 (configuration not stated),20,-4,-4,25*,4,-5,31*,42*
C=C(CN(C)C)C(=O)c1ccc(C)cc1C,nt,-4,nt,33*,21,11,94*,30*
CCCCCC[n+]1ccccc1/C=C/c1ccc(N(C)C)cc1,nt,1,nt,33*,-12,nt,41*,41*
Cc1ccc(S(=O)(=O)Nc2cccc3cccnc23)cc1,17,-2,-6,38*,-4,36*,59*,25*
O=C(NC1CCCCC1)N1CCN(c2ccccc2Cl)CC1,nt,-3,3,-7,8,-20,nt,nt
SMILES,TLR4 MyD88 comp,MC4R barr agon,MIN6 prolif,NOD2-RIPK2 inh,MC4R antag cAMP,TLR9-MyD88 inh,NOD2-RIPK2 conf,BLA counter
Cn1c(SCC(=O)NC2CCCC2)nnc1-c1ccco1,nt,3,-2,-6,17,-11,nt,nt
COc1ccc(S(=O)(=O)N2CCOCC2)cc1NC(=O)c1cccc(Cl)c1,nt,-6,-4,-6,0,-10,nt,nt
COc1ccc(C(C(=O)NC2CCCCC2)n2c(=O)c(-c3cc4ccccc4[nH]3)nc3ccccc32)cc1 (configuration not stated),nt,nt,nt,44*,nt,nt,41*,65*
O=C(COC(=O)/C=C/c1ccc(OC(F)F)cc1)NC(=O)NCc1ccccc1,nt,6,1,10,13,-3,nt,nt
CC(=O)N1CCN(c2ccc(NC(=O)c3ccc([N+](=O)[O-])o3)cc2Cl)CC1,nt,-3,-4,28*,21,4,27*,6
O=C(Cn1sc2ccccc2c1=O)Nc1ccc(F)cc1,nt,-3,nt,25*,12,11,25*,1
Cc1ccc(NC(=O)c2ccc(N3CCCC3=O)cc2)cc1S(=O)(=O)N1CCCCC1,nt,-1,2,10,5,10,nt,nt
COc1ccc(C2CC(c3ccc(F)cc3)=NN2c2ccccc2)cc1OC (configuration not stated),nt,-1,-4,-5,6,0,nt,nt
COc1ccc(NC(=S)N2CCC(c3ccccc3)C2)cc1 (configuration not stated),nt,-1,3,3,3,7,nt,nt
Cc1cccc(C)c1NC(=O)C(c1ccccc1)n1c(=O)c(-c2cc3ccccc3[nH]2)nc2ccccc21 (configuration not stated),nt,nt,nt,47*,nt,nt,45*,68*
COc1cccc(C(NC(C)=O)c2nc(-c3ccc(F)cc3OC)cs2)c1 (configuration not stated),nt,-2,nt,-6,7,nt,nt,nt
COC(=O)[C@@]12C[C@@H](CC(=O)NCc3cccs3)C(=O)N(Cc3ccco3)C1=CCC(C)(C)C2,nt,nt,nt,-4,nt,nt,nt,nt
Cc1ccc(NC(=O)CNC(=O)c2ccc(OC(F)F)cc2)cc1S(=O)(=O)N1CCCCCC1,nt,-2,nt,5,8,-4,nt,nt
